According to ChEMBL document CHEMBL1122233, “Antihypertensive 9-substituted 1-oxa-4,9-diazaspiro[5.5]undecan-3-ones” (J Med Chem, 1983):

Key:
Rattus norvegicus [1] = assay: (§1) Percentage fall in systolic blood pressure after 1 hr at 50 mg/kg given perorally; type: functional, Artery; details: route oral
Method in brief: (§2)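 Male Okamoto-Aoki SHR, four per group, with a concurrent vehicle control group. Oral dosing in water (0.1 mL/10 g) on two consecutive mornings. After the day-2 dose, rats were restrained in a 30 °C chamber. Tail-cuff systolic pressure was taken at 1-4 h from four traces per rat. Result is % decrease versus control mean, by 1-tailed t test, p ≤ 0.05.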

Rattus norvegicus [2] = assay: (§3) Percentage fall in systolic blood pressure after 4 hours at 50 mg/kg given perorally; type: functional, organism-based; design: dose 50 mg/kg; details: Artery; method in brief: as §2
Rattus norvegicus [3] = assay: (§4) Percentage fall in systolic blood pressure after 3 hours at 50 mg/kg given perorally; type: functional, Artery; details: route oral; method in brief: as §2
Rattus norvegicus [4] = assay: (§5) Percentage fall in systolic blood pressure after 2 hours at 50 mg/kg given perorally; type: functional, Artery; details: route oral; method in brief: as §2
Rattus norvegicus [5] = assay: Percentage fall in systolic blood pressure after 4 hr at 12.5 mg/kg given perorally; type: functional, organism-based; design: dose 12.5 mg/kg; details: Artery
Method in brief: (§6)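 Male Okamoto-Aoki spontaneously hypertensive rats, trained, in groups of four matched for mean systolic pressure; five treated groups and one vehicle control run concurrently. Oral dosing in water (solution or suspension, 0.1 mL/10 g) on two consecutive mornings. On day 2, rats were restrained at 30.0 ± 1.0 °C and tail-cuff systolic pressure recorded at 1–4 h; percent fall versus control, 1-tail t test, p ≤ 0.05.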

Rattus norvegicus [6] = assay: (§7) Percentage fall in systolic blood pressure after 1 hr at 12.5 mg/kg given perorally; type: functional, organism-based; design: dose 12.5 mg/kg; details: Artery; method in brief: as §6
Rattus norvegicus [7] = assay: Percentage fall in systolic blood pressure after 3 hr at 12.5 mg/kg given perorally; type: functional, organism-based; design: dose 12.5 mg/kg; details: Artery; method in brief: as §6
Rattus norvegicus [8] = assay: Percentage fall in systolic blood pressure after 2 hr at 12.5 mg/kg given perorally; type: functional, organism-based; design: dose 12.5 mg/kg; details: Artery; method in brief: as §6
Rattus norvegicus [9] = assay: as §3; type: functional, Artery; details: route oral; method in brief: as §2
Rattus norvegicus [10] = assay: as §5; type: functional, organism-based; design: dose 50 mg/kg; details: Artery; method in brief: as §2
Rattus norvegicus [11] = assay: as §4; type: functional, organism-based; design: dose 50 mg/kg; details: Artery; method in brief: as §2
Rattus norvegicus [12] = assay: as §1; type: functional, organism-based; design: dose 50 mg/kg; details: Artery; method in brief: as §6
Rattus norvegicus [13] = assay: Percentage fall in systolic blood pressure after 4 hours at 25 mg/kg given perorally; type: functional, Artery; details: route oral; method in brief: as §6
Rattus norvegicus [14] = assay: Percentage fall in systolic blood pressure after 1 hr at 25 mg/kg given perorally; type: functional, Artery; details: route oral; method in brief: as §6
Rattus norvegicus [15] = assay: Percentage fall in systolic blood pressure after 2 hours at 25 mg/kg given perorally; type: functional, Artery; details: route oral; method in brief: as §6
Rattus norvegicus [16] = assay: Percentage fall in systolic blood pressure after 3 hours at 25 mg/kg given perorally; type: functional, Artery; details: route oral; method in brief: as §6
Rattus norvegicus [17] = assay: Percentage fall in systolic blood pressure after 3 hours at 12.5 mg/kg given perorally; type: functional, Artery; details: route oral; method in brief: as §2
Rattus norvegicus [18] = assay: Percentage fall in systolic blood pressure after 2 hours at 12.5 mg/kg given perorally; type: functional, Artery; details: route oral; method in brief: as §2
Rattus norvegicus [19] = assay: Percentage fall in systolic blood pressure after 4 hours at 12.5 mg/kg given perorally; type: functional, Artery; details: route oral; method in brief: as §2
Rattus norvegicus [20] = assay: as §7; type: functional, Artery; details: route oral; method in brief: as §2
Rattus norvegicus [21] = assay: Percentage fall in systolic blood pressure after 3 hr at 25 mg/kg given perorally; type: functional, Artery; details: route oral, 25 mg/kg; method in brief: as §6
Rattus norvegicus [22] = assay: Percentage fall in systolic blood pressure after 2 hr at 25 mg/kg given perorally; type: functional, Artery; details: route oral, 25 mg/kg; method in brief: as §6

## CCC(=O)NCC1CCN(CCc2c[nH]c3ccccc23)CC1
Rattus norvegicus [1]
  Decrease in SBP: 23%
Rattus norvegicus [2]
  Decrease in SBP: Not significant
Rattus norvegicus [3]
  Decrease in SBP: 15%
Rattus norvegicus [4]
  Decrease in SBP: 23%

## CCC1OC2(CCN(CCc3c[nH]c4ccccc34)CC2)CNC1=O (stereo not drawn)
Rattus norvegicus [1]
  Decrease in SBP: 26%
Rattus norvegicus [2]
  Decrease in SBP: Not significant
Rattus norvegicus [3]
  Decrease in SBP: 15%
Rattus norvegicus [4]
  Decrease in SBP: 23%

## COc1ccc(CCN2CCC3(CC2)CNC(=O)CO3)cc1
Rattus norvegicus [5]
  Decrease in SBP: Not significant
Rattus norvegicus [6]
  Decrease in SBP: Not significant
Rattus norvegicus [7]
  Decrease in SBP: Not significant
Rattus norvegicus [8]
  Decrease in SBP: Not significant

## COCC(=O)NCC1CCN(CCc2c[nH]c3ccccc23)CC1
Rattus norvegicus [1]
  Decrease in SBP: 20%
Rattus norvegicus [9]
  Decrease in SBP: 26%
Rattus norvegicus [3]
  Decrease in SBP: 13%
Rattus norvegicus [4]
  Decrease in SBP: 18%

## COc1ccc(CCN2CCC3(CC2)CNC(=O)CO3)cc1OC
Rattus norvegicus [10]
  Decrease in SBP: Not significant
Rattus norvegicus [11]
  Decrease in SBP: Not significant
Rattus norvegicus [12]
  Decrease in SBP: Not significant
Rattus norvegicus [2]
  Decrease in SBP: Not significant

## CCC1N(C)C(=O)COC12CCN(CCc1c[nH]c3ccccc13)CC2 (stereo not drawn)
Rattus norvegicus [10]
  Decrease in SBP: Not significant
Rattus norvegicus [11]
  Decrease in SBP: Not significant
Rattus norvegicus [12]
  Decrease in SBP: Not significant
Rattus norvegicus [2]
  Decrease in SBP: Not significant

## O=C1COC2(CCN(CCC(=O)c3ccc(F)cc3)CC2)CN1
Rattus norvegicus [13]
  Decrease in SBP: 20%
Rattus norvegicus [14]
  Decrease in SBP: 27%
Rattus norvegicus [15]
  Decrease in SBP: 24%

## COC1(CNC(=O)c2ccccc2)CCN(CCc2c[nH]c3ccccc23)CC1
Rattus norvegicus [1]
  Decrease in SBP: 30%
Rattus norvegicus [2]
  Decrease in SBP: Not significant
Rattus norvegicus [3]
  Decrease in SBP: 22%
Rattus norvegicus [4]
  Decrease in SBP: 28%

## O=C1COC2(CCN(CCc3c[nH]c4ccccc34)CC2)CN1c1cccc(F)c1
Rattus norvegicus [13]
  Decrease in SBP: 18%
Rattus norvegicus [16]
  Decrease in SBP: 22%
Rattus norvegicus [14]
  Decrease in SBP: 29%
Rattus norvegicus [15]
  Decrease in SBP: 31%

## COC1(CNC(C)=O)CCN(CCc2c[nH]c3ccccc23)CC1
Rattus norvegicus [10]
  Decrease in SBP: Not significant
Rattus norvegicus [11]
  Decrease in SBP: Not significant
Rattus norvegicus [1]
  Decrease in SBP: 17%
Rattus norvegicus [2]
  Decrease in SBP: Not significant

## CCCN1CC2(CCN(CCc3c[nH]c4ccccc34)CC2)OCC1=O
Rattus norvegicus [1]
  Decrease in SBP: 47%
Rattus norvegicus [9]
  Decrease in SBP: 39%
Rattus norvegicus [17]
  Decrease in SBP: 24%
Rattus norvegicus [18]
  Decrease in SBP: 26%
Rattus norvegicus [19]
  Decrease in SBP: 16%
Rattus norvegicus [20]
  Decrease in SBP: 18%
Rattus norvegicus [3]
  Decrease in SBP: 22%
Rattus norvegicus [4]
  Decrease in SBP: 22%

## O=C1COC2(CCN(CCc3c[nH]c4ccccc34)CC2)CN1Cc1ccccc1
Rattus norvegicus [10]
  Decrease in SBP: Not significant
Rattus norvegicus [11]
  Decrease in SBP: Not significant
Rattus norvegicus [1]
  Decrease in SBP: 18%
Rattus norvegicus [2]
  Decrease in SBP: Not significant

## CCN1CC2(CCN(CCc3c[nH]c4ccccc34)CC2)OCC1=O
Rattus norvegicus [1]
  Decrease in SBP: 55%
Rattus norvegicus [9]
  Decrease in SBP: 42%
Rattus norvegicus [17]
  Decrease in SBP: 30%
Rattus norvegicus [18]
  Decrease in SBP: 33%
Rattus norvegicus [19]
  Decrease in SBP: 21%
Rattus norvegicus [20]
  Decrease in SBP: 22%
Rattus norvegicus [3]
  Decrease in SBP: 28%
Rattus norvegicus [4]
  Decrease in SBP: 33%

## CCN1CC2(CCN(CCCC(=O)c3ccc(F)cc3)CC2)OCC1=O
Rattus norvegicus [13]
  Decrease in SBP: 13%
Rattus norvegicus [16]
  Decrease in SBP: 27%
Rattus norvegicus [14]
  Decrease in SBP: 35%
Rattus norvegicus [15]
  Decrease in SBP: 31%

## CC(=O)NCC1CCN(CCc2c[nH]c3ccccc23)CC1
Rattus norvegicus [1]
  Decrease in SBP: 30%
Rattus norvegicus [9]
  Decrease in SBP: 26%
Rattus norvegicus [3]
  Decrease in SBP: 15%
Rattus norvegicus [4]
  Decrease in SBP: 26%

## CN1CC2(CCN(CC(O)C3COc4ccccc4O3)CC2)OCC1=O (stereo in doubt; 60)
Rattus norvegicus [14]
  Decrease in SBP: 41%
Rattus norvegicus [21]
  Decrease in SBP: 17%
Rattus norvegicus [22]
  Decrease in SBP: 33%

## O=C1COC2(CCN(CCc3ccc(F)cc3)CC2)CN1
Rattus norvegicus [5]
  Decrease in SBP: Not significant
Rattus norvegicus [6]
  Decrease in SBP: Not significant
Rattus norvegicus [7]
  Decrease in SBP: Not significant
Rattus norvegicus [8]
  Decrease in SBP: Not significant

## O=C1COC2(CCN(C3CCc4ccccc4C3)CC2)CN1 (stereo not drawn)
Rattus norvegicus [1]
  Decrease in SBP: 28%
Rattus norvegicus [9]
  Decrease in SBP: 20%
Rattus norvegicus [3]
  Decrease in SBP: 23%
Rattus norvegicus [4]
  Decrease in SBP: 24%
